# NPY-Y1 antag: NPY-Y1 (human) receptor antagonism; P25929; HEK293-CNG Y1 cells, membrane potential fluorescence; NPY at EC95, then isoproterenol; actives 1% (n = 200,000); AID 1040; inhibition, % at 3.6 µM;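 active means inhibition above the campaign mean inhibition of all tested compounds plus 3 SD, cut at about 20% in these data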;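 further: 0% = DMSO wells given NPY plus isoproterenol and 100% = isoproterenol alone without NPY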
# Target sequence (P25929 whole entry, looked up): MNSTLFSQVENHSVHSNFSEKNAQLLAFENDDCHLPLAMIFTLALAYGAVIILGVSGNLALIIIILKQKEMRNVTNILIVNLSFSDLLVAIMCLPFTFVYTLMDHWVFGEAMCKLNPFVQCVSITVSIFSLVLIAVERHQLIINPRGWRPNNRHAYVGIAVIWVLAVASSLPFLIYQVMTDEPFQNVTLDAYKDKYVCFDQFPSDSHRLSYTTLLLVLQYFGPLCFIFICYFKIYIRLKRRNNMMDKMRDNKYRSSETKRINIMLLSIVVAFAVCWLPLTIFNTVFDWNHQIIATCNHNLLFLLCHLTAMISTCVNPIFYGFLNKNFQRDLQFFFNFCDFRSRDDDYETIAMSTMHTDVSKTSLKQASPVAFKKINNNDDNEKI
#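 Material: HEK293 Y1/CNG channel cell line | Also added: NPY (25 nM), isoproterenol (1 µM), Ro 20-1724 (25 µM) | Compound: One concentration, 3.6 µM, in 0.4% DMSO | Schedule: 3 h dye uptake, 1 h room-temperature compound, 45 min post-isoproterenol | Signal: Membrane-potential fluorescent dye readout | Read-out: % inhibition of NPY effect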
# NPY-Y2 PAM-ag: potentiators or agonists of human neuropeptide Y receptor Y2. P49146. cells expressing NPY-Y2, potentiator/agonist read-out. activation, % at 3.6 µM. actives 0.45% (n = 220,000); in the data active means activation above about 27%;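 further: cells stimulated with NPY near EC25 plus isoproterenol at EC100; 0% = vehicle plus submaximal agonist and 100% = vehicle plus saturating agonist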
# EP2 mod: modulates human prostaglandin E2 receptor EP2 signaling. P43116. EP2-expressing cells, cAMP HTRF FRET, PGE2 co-stimulation. induction, % at 25 µM. actives 0.83% (n = 260,000). AID 940;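 active means compounds whose cAMP rise, as percent of the full-agonist control response, exceeds 60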;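 further: rat C6 glioma line stably carrying human EP2 under a CMV promoter; the protocol text gives 20 µM as final concentration; 100% = response of wells given 1 µM PGE2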
# NPY-Y1 PAM-ag: potentiators or agonists of human neuropeptide Y receptor Y1. P25929. NPY-Y1 expressing cells, potentiator/agonist activation. activation, % at 3.6 µM. actives 0.37% (n = 220,000); in the data active means activation above about 33%, passing the limit was not always enough;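 further: cells stimulated with NPY at EC10 then isoproterenol at EC100; 0% = low agonist plus stimulus and 100% = saturating agonist plus stimulus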
# PGE2 EP2 inh: blocks the human prostaglandin E2 receptor EP2; C6 glioma cells expressing human EP2, cAMP TR-FRET; cells stimulated with saturating PGE2; inhibition, % at 25 µM; actives 0.52% (n = 260,000); AID 1422;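 active means percent inhibition above 40 after rounding to a whole number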;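 further: rat C6 glioma host cells with rolipram phosphodiesterase inhibitor present; the protocol text gives 20 µM as final concentration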
# NPY Y2 blocker: blocks the human neuropeptide Y Y2 receptor | P49146 | NPY-Y2 expressing cells, antagonist mode | inhibition, % at 2.7 µM | actives 0.99% (n = 140,000); in the data active means inhibition above about 17%;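 further: 0% = vehicle with agonist challenge and 100% = reference antagonist with challenge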
# Numbers without * were called inactive; nt = no result given. Compounds with a hit are over-represented: about 2.8% of the library has one in this group of screens.
SMILES,NPY-Y1 antag,NPY-Y2 PAM-ag,EP2 mod,NPY-Y1 PAM-ag,PGE2 EP2 inh,NPY Y2 blocker
CC1Oc2ccccc2N(Cc2ccccc2Cl)C1=O (centres undefined),-2,-1,50,7,8,4
CCCC(O)(CCC)C(=O)NN(C(=O)CCl)c1ccccc1,1,-8,12,1,8,4
N#Cc1cc2cc3c(cc2nc1SCC(=O)Nc1cccc2ccccc12)OCCO3,nt,nt,47,nt,23,nt
CCSc1nc2c(c(=O)n(C)c(=O)n2C)n1Cc1ccccc1Cl,nt,nt,57,nt,8,nt
O=C(CN1CCOCC1)Nc1sc2c(c1C(=O)c1ccc(Cl)cc1)CCC2,nt,nt,62*,nt,16,nt
Clc1cccc(-c2nnc(SC/C=C/c3ccccc3)n2Cc2ccco2)c1,26*,-7,32,-20,7,37*
Cc1ccc(C)c2[nH]c(=O)c(CN(Cc3ccco3)Cc3nnnn3C3CCCCC3)cc12,nt,nt,72*,nt,7,nt
CCC(C)(C)n1nnnc1C(c1cc(OC)ccc1OC)N1CCN(Cc2ccccc2)CC1 (centres undefined),20*,-12,32,-1,4,nt
COc1cc2c(cc1OC)C(=S)NC(C)(C)C2,-3,46*,1,103*,11,8
CCOc1ccccc1CNCCNCC(C)O (centres undefined),4,-8,13,-2,2,nt
CCCNC(=O)c1nnsc1S(=O)c1ccc(Cl)cc1 (centres undefined),-4,7,-74,13,69*,nt
O=Cc1ccccc1-n1cccn1,7,-11,-9,14,2,nt
CC1=NOC(=O)/C1=C\c1ccc2c(c1)OCO2,0,3,-69,-16,15,nt
Cc1cccc(COCC(CC(C)C)N2CCN(C(=O)c3ccc(C(F)(F)F)cc3)CCC2=O)c1 (centres undefined),13,-4,33,-23,6,14
Cc1onc(-c2ccccc2Cl)c1C(=O)OCc1cnc(Cl)s1,3,4,64*,-5,5,nt
CCCCCCCCC[n+]1cccc2c3ccccc3ccc21,55*,-7,-13,-83,7,19*
COC(=O)CNc1n[nH]c(=S)[nH]c1=O,-1,4,15,-3,86*,1
CCCC(c1nnnn1C(C)(C)CC)N(Cc1ccco1)Cc1cc2cc(C)c(C)cc2[nH]c1=O (centres undefined),nt,nt,66*,nt,31,nt
CC1=N[C@@](C)(COC(=O)[C@]2(C)N[C@](C)(CO)CO2)COC1=O,nt,nt,32,nt,48*,nt
CCC(CN1CCOCC1)NC(=O)Cc1csc(Nc2cccc(C)c2)n1 (centres undefined),nt,nt,-31,nt,1,nt
CCn1ncc(Br)c1C(=O)Nc1sc2c(c1C(=O)OC)CCC2,10,14,nt,-18,39,5
Cc1cc2c(C)ccc(C)c2nc1SCC(=O)c1cccs1,9,-17,63*,-15,4,9
Cc1cc(-c2ccco2)n(-c2ccccc2)n1,-15,101*,8,105*,7,3
CCc1nnc(NS(=O)(=O)c2ccc(NC(=S)NC(=O)/C=C/c3ccc(F)cc3)cc2)s1,-2,10,-11,9,133*,4
CN(C1CCCCC1)S(=O)(=O)c1ccc(-n2cnnn2)cc1,1,-3,14,-33,8,0
SMILES,NPY-Y1 antag,NPY-Y2 PAM-ag,EP2 mod,NPY-Y1 PAM-ag,PGE2 EP2 inh,NPY Y2 blocker
CCCc1nn(CC(=O)NCCc2cnc[nH]2)c(=O)c2cc3ccsc3n12,nt,nt,-15,nt,nt,nt
Cc1cc2ccccc2n2c(=O)n(CC(C)NC(=O)CCCN3CCCC3=O)nc12 (centres undefined),nt,nt,-11,nt,3,nt
COC(=O)c1c(NC(=O)CN2CCOCC2)sc2c1CCC(C)C2 (centres undefined),1,-1,61*,-21,5,1
COc1ccccc1N(C(=O)c1snc(C(N)=O)c1N)C(C(=O)NC1CCCC1)c1ccco1 (centres undefined),27*,-16,nt,-24,5,20*
Cc1nn(C(C)(C)C)c(OC(=O)c2ccc3c(c2)OCO3)c1S(=O)(=O)c1ccccc1,2,-8,26,-29,21,3
CCN(C(=O)COc1cc(=O)n(CC)c2ccccc12)c1cc(Cl)ccc1OC,23*,-25,-1,-15,6,17*
COC(=O)c1sc(NC(=O)c2ccc(C)cc2)nc1C,nt,nt,-11,nt,8,nt
COc1cc(/C=C2\C(=O)NC(=S)N(c3ccc(Br)cc3C)C2=O)ccc1O,nt,nt,-95,nt,74*,nt
Cc1cc(N2C(=O)C(O)=C(C(=O)c3ccc(C)o3)C2c2cccs2)no1 (centres undefined),7,25,52,41,56*,6
COC(=O)C(Nc1ccccc1Cl)(c1cc(C)c(O)c(C)c1)C(F)(F)F (centres undefined),-2,-5,-11,12,13,3
CC1CCC(C(C)C)C(OCC(O)CN2CCOCC2)C1 (centres undefined),-7,76*,-8,74*,-6,4
COCCNC(=O)CCCn1c(=O)c2cc(OC)c(OC)cc2n(CC(=O)Nc2ccccc2OC)c1=O,21*,-6,-11,-5,6,nt
Cn1c(N2CCCC(C(=O)NCC3CCCO3)C2)nc2ccccc21 (centres undefined),nt,nt,-56,nt,6,nt
COc1ccccc1C1(NC(=O)c2c(-c3ccncc3)noc2C)CCCC1,nt,nt,-12,nt,9,nt
CCn1c(SCC(=O)Nc2cccc(C(=O)OC)c2)nc2c1c(=O)n(C)c(=O)n2C,nt,nt,-27,nt,8,nt
